In ChEMBL document CHEMBL3739308, “Resveratrol-Related Polymethoxystilbene Glycosides: Synthesis, Antiproliferative Activity, and Glycosidase Inhibition” (J Nat Prod, 2015):

What was measured:
[1] = Antiproliferative activity against human Caco2 cells; type: functional, cell-based; conditions: Caco-2
Procedure, shortened: (§1)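 Cells seeded at (2.5−3.0) × 10^3 per well, treated after 24 h with compound at final 0.01−100 μM; 0.5−1% DMSO controls. Exposure 3 days (72 h) at 37 °C, 5% CO2; MTT read at 570 nm, 6−8 wells per value. GI50 by NCI formula 100(T − T0)/(C − T0) = 50 versus time-zero and DMSO-control OD; mean ± SD of four experiments.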

SH-SY5Y = test: Antiproliferative activity against human SH-SY5Y cells after 72 hrs by MTT-based Mosmann assay relative to control; type: functional; procedure, shortened: as §1
[2] = Antiproliferative activity against human Caco2 cells after 72 hrs by MTT-based Mosmann assay relative to control; type: functional; conditions: Caco-2, 72 h; procedure, shortened: as §1
[3] = Stability of the compound in phosphate buffer assessed as Aspergillus oryzae beta-galactosidase-mediated compound hydrolysis at 5 x 10^-5 M at pH 7.2 at 37 degC measured within 96 hrs by HPLC analysis; type: ADME; conditions: pH 7.2, 96 h, 50 µM
Procedure, shortened: (§2)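 Glycoside diluted from DMSO into 0.050 M Na2HPO4/KH2PO4 pH 7.2 to final 5.0 × 10−5 M (≤1.0% DMSO). Almond β-glucosidase (1.2 U/mL) or A. oryzae β-galactosidase (0.7 U/mL) added; 37 °C, shaking at 400 rpm, sampled up to 96 h. Enzyme-free controls run. Reversed-phase HPLC at 305 nm; released aglycone quantified against 10−5−10−6 M calibration curves. Triplicate.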

beta-glucosidase = test: (§3) Half life in phosphate buffer assessed as almond beta-glucosidase-mediated compound hydrolysis at 5 x 10^-5 M at pH 7.2 at 37 degC measured within 96 hrs by HPLC analysis; type: ADME; conditions: prunus dulcis, almond beta-glucosidase in phosphate buffer, pH 7.2; procedure, shortened: as §2
[4] = molecular target: β-galactosidase (Aspergillus Oryzae) (Aspergillus oryzae, UniProt Q2UCU3); test: Inhibition of Aspergillus oryzae beta-galactosidase using oNP-beta-Gal as substrate assessed as release of o-nitrophenol incubated for 30 mins by spectrophotometric analysis
β-galactosidase (Aspergillus Oryzae), sequence (Q2UCU3 whole entry, looked up): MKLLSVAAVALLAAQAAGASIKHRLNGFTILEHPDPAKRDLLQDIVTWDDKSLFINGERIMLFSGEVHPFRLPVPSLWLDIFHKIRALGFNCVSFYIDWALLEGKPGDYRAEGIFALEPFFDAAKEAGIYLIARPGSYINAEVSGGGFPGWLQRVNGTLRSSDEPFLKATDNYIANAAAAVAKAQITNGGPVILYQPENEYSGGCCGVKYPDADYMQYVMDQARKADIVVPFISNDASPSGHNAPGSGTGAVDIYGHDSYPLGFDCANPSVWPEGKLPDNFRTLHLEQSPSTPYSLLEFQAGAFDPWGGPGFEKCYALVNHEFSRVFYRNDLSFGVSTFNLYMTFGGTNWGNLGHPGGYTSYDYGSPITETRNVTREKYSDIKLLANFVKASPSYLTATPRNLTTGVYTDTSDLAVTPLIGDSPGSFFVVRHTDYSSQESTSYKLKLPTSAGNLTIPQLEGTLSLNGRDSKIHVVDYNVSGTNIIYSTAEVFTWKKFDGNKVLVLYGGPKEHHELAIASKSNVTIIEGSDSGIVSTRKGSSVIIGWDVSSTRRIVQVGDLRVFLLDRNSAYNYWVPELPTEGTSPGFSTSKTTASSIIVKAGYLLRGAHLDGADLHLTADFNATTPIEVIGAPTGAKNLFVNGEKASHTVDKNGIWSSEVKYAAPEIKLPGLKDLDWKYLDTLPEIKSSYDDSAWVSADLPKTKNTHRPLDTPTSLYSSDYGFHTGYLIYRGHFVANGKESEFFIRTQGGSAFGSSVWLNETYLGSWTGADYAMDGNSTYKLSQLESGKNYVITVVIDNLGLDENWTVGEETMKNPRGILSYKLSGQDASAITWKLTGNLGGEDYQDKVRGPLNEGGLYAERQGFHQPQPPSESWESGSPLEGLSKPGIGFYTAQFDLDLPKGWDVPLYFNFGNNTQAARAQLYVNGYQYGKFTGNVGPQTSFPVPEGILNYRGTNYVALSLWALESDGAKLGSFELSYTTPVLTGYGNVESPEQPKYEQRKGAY
Procedure, shortened: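 Inhibition assay (modified Tsujii method) at 25 °C. Substrate at 6.5 × 10−5 M final in DMSO/phosphate buffer (Na2HPO4/KH2PO4 0.050 M, pH 7.2). Enzyme at 4.0 U/mL. Compound stocks 2.6−4.7 × 10−4 M, five concentrations; DMSO ≤1.0% final. Absorbance read at 400 nm. Percent inhibition taken from residual activity versus no-compound control. IC50 is the mean of three experiments.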

[5] = Inhibition of Saccharomyces cerevisiae alpha-glucosidase using pNP-alpha-Glc as substrate assessed as release of p-nitrophenol incubated for 2 hrs by spectrophotometric analysis
Procedure, shortened: (§4)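 Substrate at final 6.5 × 10−5 M in DMSO/0.050 M phosphate buffer pH 7.2, 25 °C, with five inhibitor levels (≤1.0% DMSO). Enzyme: 2.0 U/mL yeast α-glucosidase, 2 h; 2.9 U/mL almond β-glucosidase, 30 min. Nitrophenol release read at 400 nm; % inhibition from residual activity versus no-compound activity; IC50 = 50% inhibition. Triplicate; mean ± SD of three experiments.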

[6] = Inhibition of almond beta-glucosidase using pNP-beta-Glc as substrate assessed as release of p-nitrophenol incubated for 30 mins by spectrophotometric analysis; set-up: species or system Prunus dulcis; procedure, shortened: as §4
beta-galactosidase = test: Half life in phosphate buffer assessed as Aspergillus oryzae beta-galactosidase-mediated compound hydrolysis at 5 x 10^-5 M at pH 7.2 at 37 degC measured within 96 hrs by HPLC analysis
[7] = Drug level in phosphate buffer treated with (2R,3S,4S,5S)-2-[2-(4-Methoxystyryl)-4,6-dimethoxyphenoxy]-tetrahydro-6-hydroxymethyl-2H-pyran-3,4,5-triol at 5 x 10^-5 M at pH 7.2 at 37 degC after 72 hrs by HPLC analysis in presence of Aspergillus oryzae beta-galactosidase; type: ADME; conditions: pH 7.2, 72 h; procedure, shortened: as §2
[8] = as §3; type: ADME; conditions: prunus dulcis, buffer, pH 7.2, 96 h, 50 µM; procedure, shortened: as §2

| Structure (SMILES) | IC50 [1] [µM] | GI50 (SH-SY5Y) [µM] | GI50 [2] [µM] | Stability [3] | half-life at 50 µM (beta-glucosidase) [h] | IC50 [4] [µM] | IC50 [5] [µM] | IC50 ([6]; read-out: IC50) [µM] | half-life at 50 µM (beta-galactosidase) [h] | Drug metabolism [7] | Stability [8] | IC50 [6] |
| --- | --- | --- | --- | --- | --- | --- | --- | --- | --- | --- | --- | --- |
| CC/C(=C(/CC)c1ccc(O)cc1)c1ccc(O)cc1 [DIETHYLSTILBESTROL] | 75 | – | – | – | – | – | – | – | – | – | – | – |
| O=c1[nH]cc(F)c(=O)[nH]1 [FLUOROURACIL] | – | 1.5 | 2.2 | – | – | – | – | – | – | – | – | – |
| COc1cc(/C=C/c2cc(OC)cc(OC)c2O[C@H]2O[C@H](CO)[C@@H](O)[C@H](O)[C@H]2O)cc(OC)c1 | – | > 10 | 44.2 | Stable | 70 | 297 | 133 | 272 | – | – | – | – |
| COc1cc(/C=C/c2ccc(OC)c(OC)c2)c(O)c(OC)c1 | – | 14.3 | 3 | – | – | – | – | – | – | – | – | – |
| COc1ccc(/C=C/c2cc(OC)cc(OC)c2O[C@H]2O[C@H](CO)[C@@H](O)[C@H](O)[C@H]2O)cc1 | – | 21.9 | > 10 | – | 11 | – | 91 | 208 | 77 | – | – | – |
| COc1cc(/C=C/c2ccc(OC)c(OC)c2)c(O[C@H]2O[C@H](CO)[C@@H](O)[C@H](O)[C@H]2O)c(OC)c1 | – | > 10 | > 10 | Stable | 20 | 258 | 78 | 192 | – | – | – | – |
| COc1ccc(/C=C/c2cc(OC)cc(OC)c2O)cc1 | – | 4.5 | 5.8 | – | – | – | – | – | – | metabolite_detected | – | – |
| COc1cc(/C=C/c2cc(OC)cc(OC)c2O[C@H]2O[C@H](CO)[C@H](O)[C@H](O)[C@H]2O)cc(OC)c1 | – | 22.5 | 16 | Stable | – | 296 | 332 | – | – | – | Stable | Not Active |
| COc1cc(/C=C/C(=O)CC(=O)/C=C/c2ccc(O)c(OC)c2)ccc1O [CURCUMIN] | 10.3 | – | – | – | – | – | – | – | – | – | – | – |
| COc1cc(/C=C/c2cc(OC)cc(OC)c2O)cc(OC)c1 | – | > 10 | > 10 | – | – | – | – | – | – | – | – | – |
| COc1ccc(/C=C/c2cc(OC)cc(OC)c2O[C@H]2O[C@H](CO)[C@H](O)[C@H](O)[C@H]2O)cc1 | – | 48.4 | > 10 | Stable | – | 298 | 201 | 350 | – | – | Stable | – |
| COc1cc(/C=C/c2ccc(OC)c(OC)c2)c(O[C@H]2O[C@H](CO)[C@H](O)[C@H](O)[C@H]2O)c(OC)c1 | – | > 10 | > 10 | Stable | – | 299 | 70 | 170 | – | – | Stable | – |
